DENV2 CPE rescue: DENV2-induced cell death inhibition; DENV2-infected cells, cytopathic effect rescue, plate reader; CPE inhibition, % at 9.99 µM; 350,000 compounds, 1.7% hits; AID 651640; in the data active = CPE inhibition above about 20%, passing the limit was not always enough; tested in BHK-21 cells
SIRT5 inh: inhibitors of human sirtuin-5 desuccinylase | Purified SirT5, succinyl-peptide AMC, trypsin-coupled fluorescence | inhibition, % at 15 µM | 330,000 compounds, 1.1% hits; in the data active = inhibition above about 15%
Target sequence (Q9NXA8 whole entry, looked up): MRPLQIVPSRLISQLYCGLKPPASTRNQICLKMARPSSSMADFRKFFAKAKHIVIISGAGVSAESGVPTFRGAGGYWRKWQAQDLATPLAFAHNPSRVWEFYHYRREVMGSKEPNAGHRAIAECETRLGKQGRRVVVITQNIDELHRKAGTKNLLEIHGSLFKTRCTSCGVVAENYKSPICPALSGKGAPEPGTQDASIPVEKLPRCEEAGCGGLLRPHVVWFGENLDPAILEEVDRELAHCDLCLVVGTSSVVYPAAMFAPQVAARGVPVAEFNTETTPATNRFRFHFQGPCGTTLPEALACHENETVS
E-selectin induc: induces E-selectin expression in human endothelial cells | activation, % at 7.58 µM | AID 686992 | P16581 | HUVEC E-selectin immunofluorescence imaging; normalized: neutral wells 0, TNF-alpha wells 100 | 260,000 compounds, 0.37% hits;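 active = mean E-selectin-positive cell signal at least 10% of the positive control, reached in at least 60% of replicates, without over 20% cell loss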
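Test system: HUVEC; input: 3,000 HUVEC/well; measured by: immunofluorescence imaging; read-out: % PE-positive cells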
Hits are given with their value; 0 = inactive; ? = inconclusive; - = no result given; ! = not active in a repeat. A selection: hits, their analogues and other compounds. The true share with any hit is near 2.8%.

SMILES	DENV2 CPE rescue	SIRT5 inh	E-selectin induc
CO[C@@H]1CN(C)C(=O)c2cc(NC(C)=O)ccc2OC[C@H](C)N(C(=O)c2ccccn2)C[C@H]1C	0	0	0
Cc1noc(C)c1NC(=O)N(C)C[C@H]1Oc2ccc(NC(=O)NC(C)C)cc2C(=O)N([C@@H](C)CO)C[C@@H]1C	0	0	0
O=C(Nc1ccccc1)N[C@H](Cc1ccccc1)Cn1cc(CN2C(=O)COC[C@H]2c2ccccc2)nn1	21	0	-
COc1ccc(CN(C)C[C@H]2Oc3c(NS(=O)(=O)c4ccc(C)cc4)cccc3C(=O)N([C@H](C)CO)C[C@H]2C)cc1	0	0	0
CO[C@@H]1CN(C)C(=O)c2cc(NC(=O)CC(F)(F)F)ccc2OC[C@@H](C)N(CC2CC2)C[C@H]1C	0	-	0
CN(C)CCCOC(=O)c1ccc(Cl)cc1	-	0	-
CCC(=O)N1[C@H](C(=O)Nc2nccs2)[C@@H](CO)[C@@H]2Cn3c(ccc(/C=C/c4ccccc4)c3=O)[C@@H]21	0	0	0
O=C(COc1cc(Cl)c(Cl)cc1Cl)N1CCN(c2ccccn2)CC1	-	0	-
CC(C)(CN1CCN(Cc2ccccc2)CC1)NS(=O)(=O)c1ccc(Cl)cc1	30	0	0
C[C@@H]1CN([C@@H](C)CO)C(=O)c2cc(/C=C/c3ccccc3)cnc2O[C@@H]1CN(C)C(=O)c1ccc2c(c1)OCO2	?	0	0
O=C(NCC[C@H]1CC[C@@H](NS(=O)(=O)c2cccc(F)c2)[C@H](CO)O1)Nc1cc(F)ccc1F	0	0	0
O=C(C[C@@H]1CC[C@@H](NC(=O)Nc2cccc(F)c2)[C@H](CO)O1)NCC1CCCCC1	0	0	0
C[C@@H]1CN([C@@H](C)CO)C(=O)Cc2cc(NC(=O)Nc3cccc4ccccc34)ccc2O[C@@H]1CN(C)S(C)(=O)=O	66!	0	0
Cc1cc(C(=O)Nc2cccc3c2O[C@@H](CN(C)C(=O)Nc2ccc(C(F)(F)F)cc2)[C@@H](C)CN([C@@H](C)CO)C3=O)n(C)n1	0	0	0
Oc1ccc(Cl)cc1CNCc1ccc(F)cc1	23.2	-	0
COc1ccc(NC(=O)Nc2ccc3c(c2)C(=O)N([C@@H](C)CO)C[C@H](C)[C@H](CN(C)Cc2ccc(C(=O)O)cc2)OCCCC[C@H](C)O3)cc1	80.1	0	0
CN(C)/C=C1\C(=O)ON=C1c1ccccc1	0	0	-
COc1ccc(NC(=O)Nc2ccc3c(c2)[C@@H]2C[C@H](CC(=O)NCc4ccccn4)O[C@H](CO)[C@@H]2O3)cc1	0	0	0
O=S(=O)(c1ccc(F)cc1)N1CCCN(c2nccc(C(F)(F)F)n2)CC1	0	0	30
CCCSc1nnc(NC(=O)CSc2sc3c(O)cc(=O)[nH]c3c2C#N)s1	0	26	-
CCC(=O)N1[C@@H](CO)[C@@H](c2ccc(-c3ccc(F)cc3)cc2)C12CN(C(C)=O)C2	0	0	0
Nc1c(C(=O)O)ccc2c1C(=O)c1ccccc1C2=O	0	0	-
COc1ccc(C)cc1NC(=O)C1CCN(S(=O)(=O)c2cccc3cccnc23)CC1	28	-	-
Cc1noc(C)c1S(=O)(=O)N(C)C[C@@H]1Oc2ccc(NC(=O)NC3CCCCC3)cc2CC(=O)N([C@H](C)CO)C[C@H]1C	0	0	0
Cc1ccc(S(=O)(=O)Nc2ccc3c(c2)CC(=O)N([C@H](C)CO)C[C@H](C)[C@@H](CN(C)S(=O)(=O)c2c(C)noc2C)O3)cc1	0	15.8	0
SMILES	DENV2 CPE rescue	SIRT5 inh	E-selectin induc
O=C(C[C@@H]1CC[C@H]2[C@@H](COC[C@@H](O)CN2S(=O)(=O)c2ccc(F)cc2)O1)NCC1CC1	0	0	0
CO[C@@H]1CN(C)C(=O)c2cc(NC(=O)Nc3ccccc3)ccc2OC[C@H](C)N(C(C)=O)C[C@@H]1C	0	0	0
C[C@H]1CN([C@@H](C)CO)C(=O)c2cc(NC(=O)c3ccncc3)ccc2O[C@H]1CN(C)Cc1ccc(C(=O)O)cc1	42!	0	0
C[C@@H]1CN([C@@H](C)CO)C(=O)c2cc(NC(=O)NC3CCCCC3)ccc2O[C@@H](C)CCCCO[C@@H]1CN(C)C(=O)Cc1ccccc1	0	-	0
CCCN1C[C@H](C)[C@H](OC)CN(C)C(=O)c2cc(NC(=O)c3cccc(F)c3)ccc2OC[C@@H]1C	0	0	0
O=C(NCCCc1ccccc1)c1ccc(Br)o1	-	-	0
COc1ccc(CN(C)C[C@H]2OCCCC[C@H](C)Oc3ccc(N(C)C)cc3C(=O)N([C@H](C)CO)C[C@H]2C)cc1	0	21.9	0
COc1ccc(CN(C)C[C@@H]2Oc3ccc(NC(=O)c4ccncc4)cc3C(=O)N([C@@H](C)CO)C[C@H]2C)cc1	0	0	56
CO[C@H]1CN(C)C(=O)c2ccc(NC(C)=O)cc2OC[C@H](C)N(C(=O)c2ccccn2)C[C@H]1C	0	0	0
COCCN(C[C@H]1[C@H](c2ccccc2)[C@@H](CO)N1C(C)=O)C(=O)c1ccncc1	26.3	0	0
C[C@H]1CN([C@@H](C)CO)C(=O)c2cc(-c3cccnc3)cnc2O[C@H]1CN(C)C(=O)C1CCC1	23.7	0	0
O=C(c1ccc(F)cc1)N1CC(=O)N2[C@H](CO)[C@@H](c3ccc(C#Cc4ccc(F)cc4)cc3)[C@@H]2C1	0	0	0
C[C@@H]1CN([C@@H](C)CO)C(=O)Cc2cc(NC(=O)CCC(F)(F)F)ccc2O[C@H]1CN(C)S(C)(=O)=O	0	0	0
O=C(O)c1ccc2nc3c(nc2c1)-c1ccccc1C3=O	0	0	-
CCN1[C@@H]2Cn3c(ccc(C4=CCCCC4)c3=O)[C@H]1[C@@H](C(=O)NC1Cc3ccccc3C1)[C@@H]2CO	0	0	0
CC(C)CC#Cc1cnc2c(c1)C(=O)N([C@H](C)CO)C[C@H](C)[C@@H](CN(C)C(=O)c1cnccn1)O2	0	0	0
CCCC(=O)N1CC2(C1)CN(C(=O)C1CCCCC1)[C@@H](CO)c1[nH]c3cc(OC)ccc3c12	22	0	0
COC(=O)C1=C(C(=O)OC)C(c2ccccc2O)c2sc(=O)[nH]c2S1 (stereo unspecified)	0	16	-
COc1ccccc1-c1ccc2c(c1)O[C@@H](CN(C)S(=O)(=O)c1ccccc1)[C@@H](C)CN([C@@H](C)CO)S2(=O)=O	0	0	0
COc1ccc2c3c(n(C)c2c1)[C@H](CO)N(C(=O)C1CC1)CC31CCN(C(=O)CN(C)C)CC1	0	0	0
CCCNC(=O)[C@H]1[C@H](CO)[C@H]2Cn3c(ccc(-c4ccccc4OC)c3=O)[C@H]2N1S(C)(=O)=O	0	0	0

Screening results deposited in PubChem BioAssay by Broad Institute.
